Assay type in all cases: functional, cell-based
For one assay, the system named is K562. The experiment in a line: Cytotoxicity against human K562 cells assessed as growth inhibition after 48 hrs by SRB assay. Particulars: K562, 48 h. In outline: (§1)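 Cell lines from NCI, grown in RPMI-1640 with 10% FBS and antibiotics at 37 °C, 5% CO2. Seeding: HCT-15 10 × 10^4 cell/well, K562 5 × 10^4 cell/mL, SKLU-1 7500 cell/mL. After 24 h, compound added for 48 h. Cells fixed in cold TCA (60 min, 4 °C), stained with 0.4% SRB, dye extracted in Tris base, OD read at 515 nm. IC50 from linear regression; means ± SEM, three replicates.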

Another assay has as its system HCT-15. The experiment in a line: Cytotoxicity against human HCT15 cells assessed as growth inhibition after 48 hrs by SRB assay. Particulars: HCT-15, 48 h. In a few lines: as §1
A general note: Sulforhodamine B stains cellular protein and so reports cell mass.

The test system of another assay is SK-LU-1. The assay is described as follows: Cytotoxicity against human SKLU1 cells assessed as growth inhibition after 48 hrs by SRB assay. Conditions: SK-LU-1, 48 h. In outline: as §1

With `CCCC[C@@]12O[C@]34CCCC=C3C(=O)O[C@@]43[C@H](CCC)[C@@H]4C=C(C(=O)N1[C@@H](C)c1ccccc1)[C@]32CC4`, the 50% inhibitory concentration (IC50) with K562 came out at 13.9 µM; with HCT-15, 7.5 µM; in the assay with SK-LU-1, 4.9 µM.

As for `CCC/C=C1\OC(=O)C2=C1CC[C@H]1[C@@H]2[C@@]2(OC(=O)C3=C2CCC=C3)[C@H]1CCC` (racemic), the values for the IC50 in the assay on K562, in the assay on HCT-15 and in the assay on SK-LU-1 were 46.1 µM, 44.8 µM and 13.2 µM, respectively.

Turning to `CCCC[C@]12O[C@@]34CCCC=C3C(=O)O[C@]43[C@@H](CCC)[C@H]4C=C(C(=O)N1[C@@H](C)c1ccccc1)[C@@]32CC4`, the half-inhibitory concentration (IC50) in the assay with K562 came to 5.2 µM; with HCT-15, 5.2 µM; in the assay with SK-LU-1 it was 4.3 µM.

For the molecule `CCC/C=C1\OC(=O)C2=C[C@H]3CCC21[C@]1(OC(=O)C2=C1CCC=C2)[C@@H]3CCC` (mixture of isomers), the values for the IC50 with K562, in the assay on HCT-15 and in the assay with SK-LU-1 were 26.6 µM, 10.5 µM and 7.1 µM, respectively.

`CCCC[C@@]12O[C@]34CCCC=C3C(=O)O[C@@]43[C@H](CCC)[C@H]4C=C(C(=O)N1[C@H](C)c1ccccc1)[C@]32CC4`: the half-maximal inhibitory concentration (IC50) is 21.7 µM in the assay on K562, 8.5 µM in the assay on HCT-15 and 5.9 µM with SK-LU-1.

For the molecule `C=C1C(=O)O[C@@H]2C[C@@H](C)[C@@H]3C=CC(=O)[C@@]3(C)[C@@H](O)[C@H]12` [HELENALIN], the half-maximal inhibitory concentration (IC50) in the assay on K562 stood at 0.28 µM; with HCT-15, 0.29 µM; in the assay with SK-LU-1 it was 0.21 µM.

As for `CCCC[C@]12O[C@@]34CCCC=C3C(=O)O[C@]43[C@@H](CCC)[C@@H]4C=C(C(=O)N1[C@H](C)c1ccccc1)[C@@]32CC4`, the IC50 with K562 was determined as 5.7 µM; with HCT-15, 5.4 µM; with SK-LU-1 it was 4.1 µM.

Usually IC50 stands for the concentration that inhibits the measured activity by half.

Source of the values: ChEMBL document CHEMBL2046393, “Enantiomeric derivatives of tokinolide B: absolute configuration and biological properties” (J Nat Prod, 2012).
